# In ChEMBL document CHEMBL1149243, “Lactams as EP4 prostanoid receptor agonists. 3. Discovery of N-ethylbenzoic acid 2-pyrrolidinones as subtype selective agents” (J Med Chem, 2004):
# How the values were obtained:
# [1] = molecular target: T1, Prostaglandin E2 receptor EP4 subtype (Homo sapiens, UniProt P35408); test: Functional activity at human EP4 receptor
# [2] = molecular target: Prostaglandin E2 receptor EP2 subtype (Homo sapiens, UniProt P43116); test: Binding affinity to human EP2 receptor
# Prostaglandin E2 receptor EP2 subtype, sequence (P43116 whole entry): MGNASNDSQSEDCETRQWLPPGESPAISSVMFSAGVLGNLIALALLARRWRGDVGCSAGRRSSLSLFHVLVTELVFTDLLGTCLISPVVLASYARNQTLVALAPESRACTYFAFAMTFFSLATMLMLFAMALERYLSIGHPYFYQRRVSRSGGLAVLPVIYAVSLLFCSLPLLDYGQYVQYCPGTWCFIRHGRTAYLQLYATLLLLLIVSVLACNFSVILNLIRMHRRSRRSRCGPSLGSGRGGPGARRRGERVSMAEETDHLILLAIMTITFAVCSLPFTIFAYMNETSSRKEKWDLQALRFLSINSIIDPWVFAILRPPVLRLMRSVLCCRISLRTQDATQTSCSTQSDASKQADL
# [3] = molecular target: T1, Prostaglandin E2 receptor EP4 subtype; test: Binding affinity to human EP4 receptor
# [4] = Clearance in Wistar Han rat at 1 mg/kg, iv; format: ADME, organism-based; parameters: dose 1 mg/kg, route intravenous; conditions: in vivo
# Outline: (§1)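 Single i.v. dose of 1.0 mg/kg lactam; parent compound in plasma quantified by LC-MS/MS with detection down to 0.1 ng/mL. Reported values are averages after i.v. dosing.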
# [5] = Volume of distribution in Wistar Han rat at 1 mg/kg, iv; format: ADME, organism-based; parameters: dose 1 mg/kg, route intravenous; conditions: in vivo, read-out: Vbeta; outline: as §1
# [6] = molecular target: T2, Prostaglandin E2 receptor EP3 subtype (Homo sapiens, UniProt P43115); test: Binding affinity to human EP3 receptor
# T2 sequence (P43115 whole entry): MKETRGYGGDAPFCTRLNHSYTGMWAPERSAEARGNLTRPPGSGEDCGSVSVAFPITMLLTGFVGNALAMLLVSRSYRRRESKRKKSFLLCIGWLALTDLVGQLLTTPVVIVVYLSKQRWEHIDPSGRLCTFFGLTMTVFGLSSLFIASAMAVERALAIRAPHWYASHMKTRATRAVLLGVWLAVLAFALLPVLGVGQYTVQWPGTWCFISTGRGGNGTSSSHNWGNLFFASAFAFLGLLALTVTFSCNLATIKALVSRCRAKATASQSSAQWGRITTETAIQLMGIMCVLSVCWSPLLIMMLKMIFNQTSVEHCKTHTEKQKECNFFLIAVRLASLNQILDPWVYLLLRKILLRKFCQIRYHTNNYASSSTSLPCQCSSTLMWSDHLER
# [7] = Half life in Wistar Han rat at 1 mg/kg, iv; format: ADME, organism-based; parameters: dose 1 mg/kg, route intravenous; conditions: in vivo; outline: as §1
# [8] = molecular target: T3, Prostaglandin E2 receptor EP1 subtype (Homo sapiens, UniProt P34995); test: Binding affinity to human EP1 receptor
# T3 sequence (P34995 whole entry): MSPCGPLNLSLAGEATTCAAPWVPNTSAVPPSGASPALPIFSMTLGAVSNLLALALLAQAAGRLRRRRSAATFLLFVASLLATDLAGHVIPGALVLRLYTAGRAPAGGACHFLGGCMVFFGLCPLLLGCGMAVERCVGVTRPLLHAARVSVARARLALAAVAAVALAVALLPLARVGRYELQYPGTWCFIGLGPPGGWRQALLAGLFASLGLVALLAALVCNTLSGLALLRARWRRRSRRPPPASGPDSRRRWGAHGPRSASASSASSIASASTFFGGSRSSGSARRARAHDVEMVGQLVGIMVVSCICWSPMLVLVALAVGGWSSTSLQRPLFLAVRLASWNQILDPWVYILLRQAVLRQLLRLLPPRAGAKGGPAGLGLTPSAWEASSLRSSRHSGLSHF
# T1 sequence (P35408 whole entry): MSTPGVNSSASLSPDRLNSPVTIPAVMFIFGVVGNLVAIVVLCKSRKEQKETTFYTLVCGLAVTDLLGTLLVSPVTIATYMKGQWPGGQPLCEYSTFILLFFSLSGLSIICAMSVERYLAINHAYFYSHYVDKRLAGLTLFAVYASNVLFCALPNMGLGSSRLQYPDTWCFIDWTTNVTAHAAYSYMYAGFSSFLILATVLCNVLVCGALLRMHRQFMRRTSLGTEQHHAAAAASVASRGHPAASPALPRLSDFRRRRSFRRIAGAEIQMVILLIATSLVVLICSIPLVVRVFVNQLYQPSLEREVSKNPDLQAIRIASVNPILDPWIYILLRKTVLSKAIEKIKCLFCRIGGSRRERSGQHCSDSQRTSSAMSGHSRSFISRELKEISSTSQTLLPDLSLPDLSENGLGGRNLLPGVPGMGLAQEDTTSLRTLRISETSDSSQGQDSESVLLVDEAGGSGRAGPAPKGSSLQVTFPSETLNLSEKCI
structure (smiles),measurement,setting,value
CCCCC[C@H](O)CC[C@H]1CCC(=O)N1CCc1ccc(C(=O)O)cc1,EC50,[1],130 nM (agonist)
same,Ki,[2],0.035 µM (antagonist)
same,Ki,[3],0.017 µM (antagonist)
same,clearance,[4],50 mL/min/kg
same,Vd,[5],15.3 L/kg
same,Ki,[6],90.3 µM
same,half-life,[7],210 min
Cc1cc(Cl)ccc1-c1cccc([C@H](O)CC[C@H]2CCC(=O)N2CCc2ccc(C(=O)O)cc2)c1,EC50,[1],0.04 nM (agonist)
same,Ki,[8],18 µM
same,Ki,[6],54 µM
CCCCC[C@H](O)/C=C/[C@H]1CCC(=O)N1CCSCCCC(=O)O,EC50,[1],17 nM (agonist)
same,Ki,[2],4.7 µM (antagonist)
same,Ki,[3],0.0038 µM (antagonist)
same,clearance,[4],10.5 mL/min/kg
same,Ki,[6],1.9 µM (antagonist)
same,half-life,[7],45.6 min
CCCCC[C@H](O)/C=C/[C@H]1CCC(=O)N1CCc1ccc(C(=O)O)s1,EC50,[1],12 nM (agonist)
same,Ki,[2],3.7 µM (antagonist)
same,Ki,[3],0.0069 µM (antagonist)
same,Ki,[6],> 100 µM
CCCCC[C@H](O)/C=C/[C@H]1CCC(=O)N1CCc1ccc(C(=O)O)cc1,EC50,[1],11 nM (agonist)
same,Ki,[8],> 100 µM
same,Ki,[3],0.0029 µM (antagonist)
same,clearance,[4],41.7 mL/min/kg
same,Ki,[6],11 µM
same,half-life,[7],46.8 min
O=C(O)c1ccc(CCN2C(=O)CC[C@@H]2CC[C@@H](O)CCC2CCC2)cc1,EC50,[1],150 nM (agonist)
same,Ki,[2],0.22 µM (antagonist)
same,Ki,[3],0.018 µM (antagonist)
same,Ki,[6],77 µM
O=C(O)c1ccc(CCN2C(=O)CC[C@@H]2/C=C/[C@@H](O)CCC2CCC2)cc1,EC50,[1],0.2 nM (agonist)
same,Ki,[2],0.075 µM (antagonist)
same,Ki,[3],0.001 µM (antagonist)
same,Ki,[6],79 µM
CCCCC[C@H](O)/C=C/[C@H]1CCC(=O)N1CCCCCCC(=O)O,clearance,[4],91.7 mL/min/kg
same,Vd,[5],6.9 L/kg
same,half-life,[7],52.2 min
CCCCC[C@H](O)/C=C/[C@H]1CCC(=O)N1CCCCOCC(=O)O,Vd,[5],1.5 L/kg
COCc1cccc(C[C@H](O)/C=C/[C@H]2CCC(=O)N2CCc2ccc(C(=O)O)cc2)c1,EC50,[1],5.9 nM (agonist)
same,Ki,[2],2.5 µM (antagonist)
same,Ki,[3],0.0007 µM (antagonist)
same,Ki,[6],> 100 µM
